The record followed here is ChEMBL document CHEMBL1155661, “Bioactive steroids from the whole herb of Euphorbia chamaesyce” (J Nat Prod, 2000).

Holding throughout (format): cell-based
A short description of series [1]: Cytotoxicity against human Raji cells assessed as cell viability at 1000 molar ratio. As to conditions: read-out: Activity.
Series [2] relates to Raji. The series is described as follows: Inhibition of 12-O-tetradecanoylphorbol-13-acetate induced EBV-early antigen activation in human Raji cells assessed as EA induction at 1000 molar ratio by immunofluorescence assay relative to TPA. More on the design: scale not given: the % may be the effect or the level left. As to conditions: human gammaherpesvirus 4. An outline of the steps:
(§1)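 Cells at 1 × 10⁶/mL were incubated 48 h at 37 °C with n-butyric acid (4 mM) and TPA (32 pmol, 20 ng/mL) in DMSO, plus compound in DMSO dosed as mol ratio to TPA. EA-positive cells in smears were detected by indirect immunofluorescence with high-titer EBV-EA-positive nasopharyngeal carcinoma patient sera. At least 500 cells were counted, experiments were run twice, and values are expressed relative to TPA alone (100%).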

Series [3] deals with Raji. The series is described as follows: Inhibition of 12-O-tetradecanoylphorbol-13-acetate induced EBV-early antigen activation in human Raji cells assessed as EA induction at 10 molar ratio by immunofluorescence assay relative to TPA. The following applies: human gammaherpesvirus 4. Details: scale not given: the % may be the effect or the level left. An outline of the steps:
as §1

In series [4] the test system is Raji. The series is described as follows: Inhibition of 12-O-tetradecanoylphorbol-13-acetate induced EBV-early antigen activation in human Raji cells assessed as EA induction at 100 molar ratio by immunofluorescence assay relative to TPA. As to conditions: human gammaherpesvirus 4. Details: scale not given: the % may be the effect or the level left. In a few lines: as §1

For series [5], the system named is Raji. Kind of series: Inhibition of 12-O-tetradecanoylphorbol-13-acetate induced EBV-early antigen activation in human Raji cells assessed as EA induction at 500 molar ratio by immunofluorescence assay relative to TPA. More on the design: scale not given: the % may be the effect or the level left. The following applies: human gammaherpesvirus 4. In a few lines:
as §1

SMILES strings stand for the structures.

With `C=C(CC[C@@H](C)[C@H]1CC[C@@]2(C)C3=C(C(=O)C[C@]12C)[C@@]1(C)CC[C@H](O)[C@@H](C)[C@@H]1CC3=O)C(C)C`, in series [1], the viability at 1000 molar ratio stood at 70%. Moreover, the Activity in the series on Raji [2] came to 0%; in the series on Raji [3], 91.9%; with Raji [4], 70.4%; in the series on Raji [5], 22.5%.
For `CC1(C)CC[C@]2(C(=O)O)CC[C@]3(C)C(=CC[C@@H]4[C@@]5(C)CC[C@H](O)C(C)(C)[C@@H]5CC[C@]43C)[C@@H]2C1` [OLEANOLIC_ACID], in that order: 70%, 12.7%, 93.7%, 72.5% and 22.4%.
`C=C(CC[C@@H](C)[C@H]1CC[C@@]2(C)C3=C(C(=O)C[C@]12C)[C@@]1(C)CC[C@H](O)[C@@H](C)[C@@H]1CC3)C(C)C`: the viability at 1000 molar ratio in series [1] is 70%. For the same compound, the Activity with Raji [2] came to 0%; in the series on Raji [3], 92.8%; in the series on Raji [4] it was 72.4%; in the series on Raji [5], 23.6%.
Turning to `C=C(CC[C@@H](C)[C@H]1CC[C@@]2(C)C3=CC[C@H]4[C@H](C)[C@@H](O)CC[C@]4(C)C3=CC[C@]12C)C(C)C`, in series [1], the viability at 1000 molar ratio was 70%. The Activity with Raji [2] turned out to be 0%; in the series on Raji [3] it was 92.4%; in the series with Raji [4], 74.9%; in the series with Raji [5], 27.3%.
Consider `C=C(CC[C@@H](C)[C@H]1CC[C@@]2(C)C3=C(CC[C@]12C)[C@@]1(C)CC[C@H](O)[C@@H](C)[C@@H]1CC3)C(C)C` [OBTUSIFOLIOL], for which the viability at 1000 molar ratio in series [1] stood at 70%. For the same compound, the Activity with Raji [2] is 0%; in the series with Raji [3], 95.8%; with Raji [4] it was 77.4%; in the series on Raji [5], 30.2%.
